Test results from ChEMBL document CHEMBL1155297, “Synthesis, antimicrobial and antioxidant activities of substituted pyrazoles, isoxazoles, pyrimidine and thioxopyrimidine derivatives” (2009).
Values after ≈ are worked out from the molar mass of the structure shown.

Tests used:
Format in all cases: functional
Staphylococcus aureus [1] = assay: Antibacterial activity against Staphylococcus aureus NCIM 5021 at 100 ug/disk after 24 hrs by agar disk diffusion method; conditions: NCIM 5021, 24 h, read-out: IZ
Method in brief: (§1)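 Agar disc diffusion on nutrient agar plates pre-inoculated with each bacterium. Sterile 6 mm filter-paper discs were moistened with compound in DMSO at the stated per-disc amount. Plates were incubated at 37 °C, and the growth-inhibition zone diameter was read after 24 h. Each determination was run in triplicate, and the mean of three independent readings is reported.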

Staphylococcus aureus [2] = assay: Antibacterial activity against Staphylococcus aureus NCIM 5021 at 200 ug/disk after 24 hrs by agar disk diffusion method; conditions: NCIM 5021, 24 h, read-out: IZ; method in brief: as §1
Bacillus subtilis [3] = assay: Antibacterial activity against Bacillus subtilis NCIM 2063 at 100 ug/disk after 24 hrs by agar disk diffusion method; conditions: NCIM 2063, 24 h, read-out: IZ; method in brief: as §1
Bacillus subtilis [4] = assay: Antibacterial activity against Bacillus subtilis NCIM 2063 at 200 ug/disk after 24 hrs by agar disk diffusion method; conditions: NCIM 2063, 24 h, read-out: IZ; method in brief: as §1
Klebsiella pneumoniae [5] = assay: Antibacterial activity against Klebsiella pneumoniae NCIM 2957 at 100 ug/disk after 24 hrs by agar disk diffusion method; conditions: NCIM 2957, 24 h, read-out: IZ; method in brief: as §1
Klebsiella pneumoniae [6] = assay: Antibacterial activity against Klebsiella pneumoniae NCIM 2957 at 200 ug/disk after 24 hrs by agar disk diffusion method; conditions: NCIM 2957, 24 h, read-out: IZ; method in brief: as §1
Proteus vulgaris [7] = assay: Antibacterial activity against Proteus vulgaris NCIM 2027 at 100 ug/disk after 24 hrs by agar disk diffusion method; conditions: NCIM 2027, 24 h, read-out: IZ; method in brief: as §1
Proteus vulgaris [8] = assay: Antibacterial activity against Proteus vulgaris NCIM 2027 at 200 ug/disk after 24 hrs by agar disk diffusion method; conditions: NCIM 2027, 24 h, read-out: IZ; method in brief: as §1
Staphylococcus aureus [9] = assay: Antibacterial activity against Staphylococcus aureus NCIM 5021 after 24 hrs by microdilution susceptibility method; conditions: NCIM 5021, 24 h
Method in brief: (§2)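 MIC by microdilution susceptibility; compounds in DMSO, bacterial suspensions inoculated into wells. Incubation was at 36 °C for 24 h. MIC is the lowest compound concentration showing no turbidity. Chloramphenicol served as reference antibacterial.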

Bacillus subtilis [10] = assay: Antibacterial activity against Bacillus subtilis NCIM 2063 after 24 hrs by microdilution susceptibility method; conditions: NCIM 2063, 24 h; method in brief: as §2
Klebsiella pneumoniae [11] = assay: Antibacterial activity against Klebsiella pneumoniae NCIM 2957 after 24 hrs by microdilution susceptibility method; conditions: NCIM 2957, 24 h; method in brief: as §2
Proteus vulgaris [12] = assay: Antibacterial activity against Proteus vulgaris NCIM 2027 after 24 hrs by microdilution susceptibility method; conditions: NCIM 2027, 24 h; method in brief: as §2
Fusarium solani [13] = assay: Antifungal activity against Fusarium solani NCIM 1330 at 100 ug/disk after 48 hrs by agar disk diffusion method; conditions: NCIM 1330, 48 h, read-out: IZ
Method in brief: (§3)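 Fungal disc diffusion on nutrient agar plates pre-inoculated with each fungus. 6 mm sterile paper discs carried the compound in DMSO at the stated amount per disc. Plates were held at 37 °C, and inhibition-zone diameter was measured after 48 h. Values are the mean of three independent triplicate readings.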

Fusarium solani [14] = assay: Antifungal activity against Fusarium solani NCIM 1330 at 200 ug/disk after 48 hrs by agar disk diffusion method; conditions: NCIM 1330, 48 h, read-out: IZ; method in brief: as §3
Curvularia lunata [15] = assay: Antifungal activity against Curvularia lunata NCIM 716 at 100 ug/disk after 48 hrs by agar disk diffusion method; conditions: NCIM 716, 48 h, read-out: IZ; method in brief: as §3
Curvularia lunata [16] = assay: Antifungal activity against Curvularia lunata NCIM 716 at 200 ug/disk after 48 hrs by agar disk diffusion method; conditions: NCIM 716, 48 h, read-out: IZ; method in brief: as §3
Aspergillus niger [17] = assay: Antifungal activity against Aspergillus niger NCIM 596 at 100 ug/disk after 48 hrs by agar disk diffusion method; conditions: NCIM 596, 48 h, read-out: IZ; method in brief: as §3
Aspergillus niger [18] = assay: Antifungal activity against Aspergillus niger NCIM 596 at 200 ug/disk after 48 hrs by agar disk diffusion method; conditions: NCIM 596, 48 h, read-out: IZ; method in brief: as §3
[19] = test system: Radical scavenging activity; assay: Antioxidant activity assessed as DPPH free radical scavenging activity at 100 uM after 20 mins
Method in brief: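 DPPH scavenging: compound solutions were added to DPPH in dioxane/ethanol and kept at ambient temperature for 20 min. Absorbance was read at 517 nm. The test–control difference was expressed as percent DPPH radical scavenging.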

[20] = Antioxidant activity assessed as nitric oxide production at 100 uM after 120 mins by Griess reagent method
Method in brief: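 Nitric oxide assay with Griess read-out. At intervals, 0.5 ml of incubation solution was mixed with 0.5 ml Griess reagent (1% sulfanilamide, 0.1% N-naphthylethylenediamine dihydrochloride, 2% o-phosphoric acid in water). The control received an equal amount of solvent and was handled identically.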

SMILES	zone of inhibition at 100 µg/disc (Staphylococcus aureus [1]) [mm]	zone of inhibition at 200 µg/disc (Staphylococcus aureus [2]) [mm]	zone of inhibition at 100 µg/disc (Bacillus subtilis [3]) [mm]	zone of inhibition at 200 µg/disc (Bacillus subtilis [4]) [mm]	zone of inhibition at 100 µg/disc (Klebsiella pneumoniae [5]) [mm]	zone of inhibition at 200 µg/disc (Klebsiella pneumoniae [6]) [mm]	zone of inhibition at 100 µg/disc (Proteus vulgaris [7]) [mm]	zone of inhibition at 200 µg/disc (Proteus vulgaris [8]) [mm]	MIC (Staphylococcus aureus [9]) [µg/mL]	MIC (Bacillus subtilis [10]) [µg/mL]	MIC (Klebsiella pneumoniae [11]) [µg/mL]	MIC (Proteus vulgaris [12]) [µg/mL]	zone of inhibition at 100 µg/disc (Fusarium solani [13]) [mm]	zone of inhibition at 200 µg/disc (Fusarium solani [14]) [mm]	zone of inhibition at 100 µg/disc (Curvularia lunata [15]) [mm]	zone of inhibition at 200 µg/disc (Curvularia lunata [16]) [mm]	zone of inhibition at 100 µg/disc (Aspergillus niger [17]) [mm]	zone of inhibition at 200 µg/disc (Aspergillus niger [18]) [mm]	inhibition [19] [%]	inhibition [20] [%]
O=C(N[C@H](CO)[C@H](O)c1ccc([N+](=O)[O-])cc1)C(Cl)Cl [CHLORAMPHENICOL]	35	41	38	44	37	42	42	45	6.25 (≈ 19.3 µM)	6.25 (≈ 19.3 µM)	12.5 (≈ 38.7 µM)	12.5 (≈ 38.7 µM)	–	–	–	–	–	–	–	–
NC1=NC(=O)N=C(N)C1C(CC(=O)c1ccccc1)C(=O)c1ccccc1 (stereo not given)	11	14	16	15	11	12	12	14	–	–	–	–	13	16	16	20	14	17	24.7	26.8
NC1=NC(=S)N=C(N)C1C(CS(=O)(=O)c1ccccc1)S(=O)(=O)c1ccccc1 (stereo not given)	22	25	23	26	21	23	19	21	–	–	–	–	18	20	19	22	16	19	46.9	45.8
NC1=NC(=S)N=C(N)C1C(CS(=O)(=O)c1ccc(Cl)cc1)S(=O)(=O)c1ccc(Cl)cc1 (stereo not given)	25	27	23	25	20	22	21	23	–	–	–	–	22	25	25	28	20	23	47.9	48.5
Cc1ccc(S(=O)(=O)CC(C2C(N)=NN=C2N)S(=O)(=O)c2ccc(C)cc2)cc1 (stereo not given)	27	29	26	28	23	26	22	25	–	–	–	–	30	35	31	33	28	31	59.4	60.5
CN1C(=N)C(C(CC(=O)c2ccc(Cl)cc2)C(=O)c2ccc(Cl)cc2)C(=N)N(C)C1=O (stereo not given)	12	14	11	13	9	10	9	11	–	–	–	–	14	16	13	15	11	13	29.9	28.2
NC1=NC(=S)N=C(N)C1C(CC(=O)c1ccccc1)C(=O)c1ccccc1 (stereo not given)	22	24	23	24	19	21	17	19	–	–	–	–	16	20	19	22	14	19	37.8	35.7
NC1=NN=C(N)C1C(CS(=O)(=O)c1ccccc1)S(=O)(=O)c1ccccc1 (stereo not given)	30	32	31	33	28	30	24	25	–	–	–	–	34	37	33	36	31	34	58.5	60
NC1=NC(=S)N=C(N)C1C(CC(=O)c1ccc(Cl)cc1)C(=O)c1ccc(Cl)cc1 (stereo not given)	25	26	23	25	19	22	20	22	–	–	–	–	19	22	17	21	15	20	41.6	43.4
